Source: ChEMBL document CHEMBL5661986, “Discovery of the SMYD3 Inhibitor BAY-6035 Using Thermal Shift Assay (TSA)-Based High-Throughput Screening” (SLAS Discov, 2021)
Active and inactive are the calls of the source. No cut-off for these calls is given here.

Tests used:
[1] = system: PaTu 8988t; assay: Antiproliferative activity against human PaTu 8988t cells assessed as inhibition of cell viability measured for 3 to 5 days by alamar blue staining based assay; format: functional
[2] = system: Hs746T; assay: Antiproliferative activity against human Hs746T cells assessed as inhibition of cell viability measured for 3 to 5 days by alamar blue staining based assay; format: functional
[3] = system: COLO-679; assay: Antiproliferative activity against human COLO-679 cells assessed as inhibition of cell viability measured for 3 to 5 days by alamar blue staining based assay; format: functional
[4] = target: Cyclin-dependent kinase 13 (Homo sapiens, UniProt Q14004); assay: Inhibition of CDK13 (unknown origin) by using c-myc peptide as substrate in presence of ATP
[5] = target: Histone-arginine methyltransferase CARM1 (Homo sapiens) (UniProt Q86X55); assay: Inhibition of PRMT4 (unknown origin)
[6] = system: Hs-578T; assay: Antiproliferative activity against human Hs-578T cells assessed as inhibition of cell viability measured for 3 to 5 days by alamar blue staining based assay; format: functional
[7] = target: Protein arginine N-methyltransferase 7 (Homo sapiens) (UniProt Q9NVM4); assay: Inhibition of PRMT7 (unknown origin)
[8] = target: Histone-lysine N-methyltransferase 2C (Homo sapiens) (UniProt Q8NEZ4); assay: Inhibition of MLL3 (unknown origin)
[9] = organism: Homo sapiens; assay: Inhibition of PRC2 (unknown origin)
[10] = target: Casein kinase I isoform gamma-3 (Homo sapiens, UniProt Q9Y6M4); assay: Inhibition of CSNK1G3 (unknown origin)
[11] = target: Receptor-type tyrosine-protein kinase FLT3 (Homo sapiens, UniProt P36888); assay: Inhibition of FLT3 (unknown origin)
[12] = system: Histone-lysine N-methyltransferase SMYD3 (Homo sapiens), Q9H7B4 [UNDEFINED MUTATION]; assay: Inhibition of SMYD3 catalytic inactive mutant co-expressed with HA-tagged MAP3K2 transfected in human HeLa cells assessed as reduction of MAP3K2-K260me3 level at 1.1 uM incubated for 20 hrs by Western blotting analysis relative to control; format: cell-based
In short: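 After 4 h, compound or DMSO for 20 h. Lysates immunoblotted for MAP3K2-K260me3 (in-house antibody), HA, SMYD3 and MAP3K2 with infrared secondaries. K260me3 signal normalized to HA; three technical replicates, mean ± SEM, nonlinear fit.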

[13] = target: MAP kinase-interacting serine/threonine-protein kinase 2 (Homo sapiens, UniProt Q9HBH9); assay: Inhibition of MKNK2 (unknown origin) in presence of ATP
[14] = target: Interleukin-1 receptor-associated kinase 4 (Homo sapiens, UniProt Q9NWZ3); assay: Inhibition of IRAK4 (unknown origin) in BGG-buffer in presence of ATP
[15] = target: Protein arginine N-methyltransferase 1 (Homo sapiens) (UniProt Q99873); assay: Inhibition of PRMT1 (unknown origin)
[16] = target: T1, Histone-lysine N-methyltransferase SMYD3 (Homo sapiens, UniProt Q9H7B4); assay: Binding affinity to recombinant human SMYD3 expressed in Escherichia coli assessed as dissociation constant by isothermal titration calorimetry
T1 sequence (Q9H7B4 whole entry): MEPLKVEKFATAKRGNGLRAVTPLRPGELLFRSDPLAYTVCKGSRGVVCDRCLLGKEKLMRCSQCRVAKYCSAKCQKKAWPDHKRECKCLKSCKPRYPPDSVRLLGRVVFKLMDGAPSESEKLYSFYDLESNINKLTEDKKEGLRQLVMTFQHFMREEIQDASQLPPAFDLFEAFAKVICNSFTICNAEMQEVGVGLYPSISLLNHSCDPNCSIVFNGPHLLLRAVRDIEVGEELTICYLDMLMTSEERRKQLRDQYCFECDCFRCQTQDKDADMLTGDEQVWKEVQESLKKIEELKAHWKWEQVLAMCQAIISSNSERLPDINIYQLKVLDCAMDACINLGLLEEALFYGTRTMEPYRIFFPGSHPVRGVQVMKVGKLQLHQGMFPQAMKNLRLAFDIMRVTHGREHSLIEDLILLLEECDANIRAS
In short: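 Syringe held compound at 0.3 mM in 20 mM HEPES pH 7.4, 150 mM NaCl, 0.005% Tween 20, 2.5% DMSO; eight 4 µL injections at 180 s intervals into SMYD3.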

[17] = target: Histone-lysine N-methyltransferase PRDM9 (Homo sapiens) (UniProt Q9NQV7); assay: Inhibition of PRDM9 (unknown origin)
[18] = target: Dual specificity tyrosine-phosphorylation-regulated kinase 1A (Homo sapiens, UniProt Q13627); assay: Inhibition of human DYRK1a
[19] = target: Diacylglycerol kinase alpha (Mus musculus, UniProt O88673); assay: Inhibition of mouse DGK alpha by ADP-Glo assay
[20] = target: T1, Histone-lysine N-methyltransferase SMYD3; assay: Binding affinity to recombinant human SMYD3 expressed in Escherichia coli assessed as catalytic inhibition using DYDNPIFEKFGKGGTYPRRYHVSYHGK-Biotin as substrate by scintillation proximity assay
[21] = target: N-lysine methyltransferase KMT5A (Homo sapiens) (UniProt Q9NQR1); assay: Inhibition of SETD8 (unknown origin)
[22] = target: DNA (cytosine-5)-methyltransferase 1 (Homo sapiens) (UniProt P26358); assay: Inhibition of DNMT1 (unknown origin)
[23] = target: Phosphatidylinositol 5-phosphate 4-kinase type-2 alpha (Homo sapiens, UniProt P48426); assay: Inhibition of human PIP4K2A
[24] = target: Histone-lysine N-methyltransferase 2A (Homo sapiens) (UniProt Q03164); assay: Inhibition of MLL1 (unknown origin)
[25] = target: Histone-lysine N-methyltransferase, H3 lysine-36 specific (Homo sapiens) (UniProt Q96L73); assay: Inhibition of NSD1 (unknown origin)
[26] = target: Vascular endothelial growth factor receptor 3 (Homo sapiens, UniProt P35916); assay: Inhibition of FLT4 (unknown origin)
[27] = system: HT-29; assay: Antiproliferative activity against human HT-29 cells assessed as inhibition of cell viability measured for 3 to 5 days by alamar blue staining based assay; format: functional
[28] = target: Histone-lysine N-methyltransferase EHMT2 (Homo sapiens) (UniProt Q96KQ7); assay: Inhibition of G9a (unknown origin)
[29] = target: Histone-lysine N-methyltransferase NSD2 (Homo sapiens) (UniProt O96028); assay: Inhibition of NSD2 (unknown origin)
[30] = target: NUAK family SNF1-like kinase 1 (Homo sapiens, UniProt O60285); assay: Inhibition of NUAK1 (unknown origin) in presence of ATP
[31] = target: N-lysine methyltransferase SMYD2 (Homo sapiens) (UniProt Q9NRG4); assay: Inhibition of SMYD2 (unknown origin)
[32] = target: RNA 5'-monophosphate methyltransferase (Homo sapiens) (UniProt Q7Z5W3); assay: Inhibition of BCDIN3D (unknown origin)
[33] = target: Casein kinase I isoform alpha (Homo sapiens, UniProt P48729); assay: Inhibition of CSNK1A1 (unknown origin)
[34] = system: KYSE-30; assay: Antiproliferative activity against human KYSE-30 cells assessed as inhibition of cell viability measured for 3 to 5 days by alamar blue staining based assay; format: functional
[35] = system: Jurkat; assay: Antiproliferative activity against human Jurkat cells assessed as inhibition of cell viability measured for 3 to 5 days by alamar blue staining based assay; format: functional

Sequence of NUAK family SNF1-like kinase 1 (O60285 whole entry): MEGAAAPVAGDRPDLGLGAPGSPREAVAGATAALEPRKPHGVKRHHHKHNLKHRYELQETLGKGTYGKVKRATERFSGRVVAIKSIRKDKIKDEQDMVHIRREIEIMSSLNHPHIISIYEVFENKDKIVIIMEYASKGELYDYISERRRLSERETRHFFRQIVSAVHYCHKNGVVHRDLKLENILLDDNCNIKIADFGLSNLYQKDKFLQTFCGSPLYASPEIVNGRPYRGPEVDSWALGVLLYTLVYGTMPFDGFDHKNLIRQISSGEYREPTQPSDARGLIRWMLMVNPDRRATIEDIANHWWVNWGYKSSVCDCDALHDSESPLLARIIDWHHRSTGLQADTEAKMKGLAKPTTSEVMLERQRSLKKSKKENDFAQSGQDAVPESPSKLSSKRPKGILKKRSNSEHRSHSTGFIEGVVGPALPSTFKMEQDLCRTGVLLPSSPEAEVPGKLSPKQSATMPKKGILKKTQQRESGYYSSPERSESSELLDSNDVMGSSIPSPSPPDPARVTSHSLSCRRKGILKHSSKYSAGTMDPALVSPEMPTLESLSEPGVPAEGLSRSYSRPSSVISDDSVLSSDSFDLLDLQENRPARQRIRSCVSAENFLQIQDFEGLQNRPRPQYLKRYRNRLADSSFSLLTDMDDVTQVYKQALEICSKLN
Sequence of Casein kinase I isoform alpha (P48729 whole entry, canonical isoform): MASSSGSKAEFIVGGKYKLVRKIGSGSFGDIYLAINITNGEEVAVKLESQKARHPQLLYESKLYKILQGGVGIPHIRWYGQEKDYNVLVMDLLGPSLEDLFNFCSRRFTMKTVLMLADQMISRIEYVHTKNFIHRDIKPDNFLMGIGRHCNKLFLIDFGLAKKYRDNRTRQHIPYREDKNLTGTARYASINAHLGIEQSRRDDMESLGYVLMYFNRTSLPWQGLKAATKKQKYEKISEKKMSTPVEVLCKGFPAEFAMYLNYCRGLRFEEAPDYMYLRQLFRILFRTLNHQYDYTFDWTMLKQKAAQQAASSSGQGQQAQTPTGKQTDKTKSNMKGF
Sequence of Casein kinase I isoform gamma-3 (Q9Y6M4 whole entry, canonical isoform): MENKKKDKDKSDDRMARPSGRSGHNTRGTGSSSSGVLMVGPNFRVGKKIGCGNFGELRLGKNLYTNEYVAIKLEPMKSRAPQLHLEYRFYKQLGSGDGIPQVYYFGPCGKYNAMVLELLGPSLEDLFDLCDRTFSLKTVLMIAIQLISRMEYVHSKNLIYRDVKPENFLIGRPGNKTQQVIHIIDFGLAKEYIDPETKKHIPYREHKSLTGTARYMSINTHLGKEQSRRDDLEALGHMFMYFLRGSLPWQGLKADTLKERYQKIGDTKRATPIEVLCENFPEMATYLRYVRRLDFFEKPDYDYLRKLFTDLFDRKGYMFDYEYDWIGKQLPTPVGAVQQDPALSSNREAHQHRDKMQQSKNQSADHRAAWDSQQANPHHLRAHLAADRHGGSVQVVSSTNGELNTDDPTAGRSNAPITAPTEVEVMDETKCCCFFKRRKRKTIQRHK
Sequence of DNA (cytosine-5)-methyltransferase 1 (Homo sapiens) (P26358 whole entry): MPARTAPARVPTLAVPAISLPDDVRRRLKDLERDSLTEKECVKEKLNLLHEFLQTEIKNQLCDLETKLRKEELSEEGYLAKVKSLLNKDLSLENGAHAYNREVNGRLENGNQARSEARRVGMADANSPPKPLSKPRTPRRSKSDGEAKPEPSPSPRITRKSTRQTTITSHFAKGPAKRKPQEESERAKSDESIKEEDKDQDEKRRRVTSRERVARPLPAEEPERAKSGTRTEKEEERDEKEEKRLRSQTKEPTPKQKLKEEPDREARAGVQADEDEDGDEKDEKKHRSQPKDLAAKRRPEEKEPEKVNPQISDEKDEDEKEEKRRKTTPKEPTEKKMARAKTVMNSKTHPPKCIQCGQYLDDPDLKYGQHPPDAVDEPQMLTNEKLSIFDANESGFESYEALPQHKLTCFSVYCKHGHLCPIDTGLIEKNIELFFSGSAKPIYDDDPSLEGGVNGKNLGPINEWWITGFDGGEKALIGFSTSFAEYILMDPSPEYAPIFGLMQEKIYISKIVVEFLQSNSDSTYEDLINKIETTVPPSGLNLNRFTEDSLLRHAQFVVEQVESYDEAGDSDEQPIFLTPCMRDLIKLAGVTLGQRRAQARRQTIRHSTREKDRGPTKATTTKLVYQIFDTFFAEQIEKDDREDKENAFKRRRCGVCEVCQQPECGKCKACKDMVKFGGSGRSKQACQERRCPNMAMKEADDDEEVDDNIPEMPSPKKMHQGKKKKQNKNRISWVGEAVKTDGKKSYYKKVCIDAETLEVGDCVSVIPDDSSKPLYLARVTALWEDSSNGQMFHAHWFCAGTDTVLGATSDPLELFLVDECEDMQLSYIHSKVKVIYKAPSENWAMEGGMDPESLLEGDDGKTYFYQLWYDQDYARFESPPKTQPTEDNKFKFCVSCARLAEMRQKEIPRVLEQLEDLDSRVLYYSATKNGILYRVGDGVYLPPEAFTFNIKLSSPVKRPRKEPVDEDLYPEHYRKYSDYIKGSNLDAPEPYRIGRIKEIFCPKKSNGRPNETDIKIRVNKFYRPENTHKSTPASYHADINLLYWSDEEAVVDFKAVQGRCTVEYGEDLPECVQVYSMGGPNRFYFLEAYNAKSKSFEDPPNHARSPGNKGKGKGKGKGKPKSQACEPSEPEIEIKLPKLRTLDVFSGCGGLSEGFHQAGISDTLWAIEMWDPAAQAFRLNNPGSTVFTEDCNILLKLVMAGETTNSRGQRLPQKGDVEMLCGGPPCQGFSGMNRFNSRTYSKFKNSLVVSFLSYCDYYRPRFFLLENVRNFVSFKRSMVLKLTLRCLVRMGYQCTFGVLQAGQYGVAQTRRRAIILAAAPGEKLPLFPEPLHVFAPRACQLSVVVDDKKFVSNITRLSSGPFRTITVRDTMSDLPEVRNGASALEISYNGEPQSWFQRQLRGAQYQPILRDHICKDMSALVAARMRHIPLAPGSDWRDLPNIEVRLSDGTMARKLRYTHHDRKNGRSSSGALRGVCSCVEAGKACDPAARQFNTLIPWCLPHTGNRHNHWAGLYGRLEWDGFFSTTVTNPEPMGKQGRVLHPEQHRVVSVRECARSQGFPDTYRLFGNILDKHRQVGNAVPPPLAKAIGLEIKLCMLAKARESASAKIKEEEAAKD
Sequence of RNA 5'-monophosphate methyltransferase (Homo sapiens) (Q7Z5W3 whole entry, canonical isoform): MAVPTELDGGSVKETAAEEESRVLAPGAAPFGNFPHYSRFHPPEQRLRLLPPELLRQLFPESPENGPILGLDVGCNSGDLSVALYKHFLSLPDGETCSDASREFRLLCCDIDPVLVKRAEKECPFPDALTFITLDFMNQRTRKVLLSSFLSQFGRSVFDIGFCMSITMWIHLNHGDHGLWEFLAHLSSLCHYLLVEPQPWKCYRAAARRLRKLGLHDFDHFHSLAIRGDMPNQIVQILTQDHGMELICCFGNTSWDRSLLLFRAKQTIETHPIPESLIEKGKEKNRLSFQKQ
Sequence of Diacylglycerol kinase alpha (O88673 whole entry): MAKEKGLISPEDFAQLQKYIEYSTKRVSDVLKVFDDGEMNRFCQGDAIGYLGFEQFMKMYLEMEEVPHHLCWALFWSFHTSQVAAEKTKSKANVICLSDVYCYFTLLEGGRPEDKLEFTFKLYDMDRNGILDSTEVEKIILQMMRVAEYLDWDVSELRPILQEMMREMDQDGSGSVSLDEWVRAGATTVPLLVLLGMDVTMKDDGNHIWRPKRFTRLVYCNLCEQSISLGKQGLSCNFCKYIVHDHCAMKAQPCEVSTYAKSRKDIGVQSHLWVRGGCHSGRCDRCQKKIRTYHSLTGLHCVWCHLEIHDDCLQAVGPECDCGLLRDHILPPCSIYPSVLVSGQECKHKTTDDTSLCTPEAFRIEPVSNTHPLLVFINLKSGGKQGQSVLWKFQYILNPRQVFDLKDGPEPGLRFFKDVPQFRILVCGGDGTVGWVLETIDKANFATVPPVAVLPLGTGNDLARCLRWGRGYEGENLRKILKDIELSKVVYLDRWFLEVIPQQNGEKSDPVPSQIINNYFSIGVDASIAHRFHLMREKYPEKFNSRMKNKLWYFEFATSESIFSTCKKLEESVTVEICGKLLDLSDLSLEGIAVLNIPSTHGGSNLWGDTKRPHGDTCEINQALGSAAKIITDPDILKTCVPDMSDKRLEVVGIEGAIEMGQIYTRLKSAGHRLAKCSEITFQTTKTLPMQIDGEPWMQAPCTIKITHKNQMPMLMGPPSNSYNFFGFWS
Sequence of N-lysine methyltransferase KMT5A (Homo sapiens) (Q9NQR1 whole entry): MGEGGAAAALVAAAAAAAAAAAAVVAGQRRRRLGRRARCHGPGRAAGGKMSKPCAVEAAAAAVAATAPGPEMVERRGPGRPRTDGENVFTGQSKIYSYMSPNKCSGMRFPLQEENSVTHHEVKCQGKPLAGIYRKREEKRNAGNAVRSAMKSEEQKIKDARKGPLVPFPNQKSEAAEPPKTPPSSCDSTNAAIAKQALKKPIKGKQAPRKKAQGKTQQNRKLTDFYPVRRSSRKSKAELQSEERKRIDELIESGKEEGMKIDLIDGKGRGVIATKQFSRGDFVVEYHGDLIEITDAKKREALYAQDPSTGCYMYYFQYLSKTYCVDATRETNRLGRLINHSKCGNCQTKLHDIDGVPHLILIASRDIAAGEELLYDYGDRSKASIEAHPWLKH
Sequence of Phosphatidylinositol 5-phosphate 4-kinase type-2 alpha (P48426 whole entry): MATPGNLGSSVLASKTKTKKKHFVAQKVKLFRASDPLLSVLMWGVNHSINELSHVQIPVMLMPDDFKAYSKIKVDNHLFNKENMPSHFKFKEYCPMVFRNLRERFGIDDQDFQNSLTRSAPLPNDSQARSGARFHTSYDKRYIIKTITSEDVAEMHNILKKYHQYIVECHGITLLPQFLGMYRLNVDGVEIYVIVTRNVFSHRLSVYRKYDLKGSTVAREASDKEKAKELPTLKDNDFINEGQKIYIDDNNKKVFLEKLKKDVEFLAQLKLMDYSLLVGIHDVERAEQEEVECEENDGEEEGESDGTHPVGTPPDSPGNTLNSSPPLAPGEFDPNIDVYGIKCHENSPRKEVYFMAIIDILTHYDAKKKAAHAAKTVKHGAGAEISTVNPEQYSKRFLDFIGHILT

C[C@H]1CC(=O)Nc2cc(C(=O)NCCC3CC3)ccc2N1C(=O)N1CC2CC2C1 (stereo not given in full)
IC50 [1]: > 10 µM
IC50 [2]: > 10 µM
IC50 [3]: > 10 µM
IC50 [4]: > 20 µM
inhibition [5]: inactive
IC50 [6]: > 10 µM
inhibition [7]: inactive
inhibition [8]: inactive
inhibition [9]: inactive
IC50 [10]: > 20 µM
IC50 [11]: > 20 µM
inhibition [12]: 86%
IC50 [13]: > 20 µM
IC50 [14]: > 20 µM
inhibition [15]: inactive
Kd [16]: 0.133 µM
inhibition [17]: inactive
IC50 [18]: > 20 µM
IC50 [19]: > 20 µM
IC50 [20]: 0.088 µM
inhibition [21]: inactive
inhibition [22]: inactive
IC50 [23]: > 20 µM
inhibition [24]: inactive
inhibition [25]: inactive
IC50 [26]: > 20 µM
IC50 [27]: > 10 µM
inhibition [28]: inactive
inhibition [29]: inactive
IC50 [30]: > 20 µM
inhibition [31]: inactive
inhibition [32]: inactive
IC50 [33]: > 20 µM
IC50 [34]: > 10 µM
IC50 [35]: > 10 µM
